Assay results as given in ChEMBL document CHEMBL5150073, “Photocaged DNA-Binding Photosensitizer Enables Photocontrol of Nuclear Entry for Dual-Targeted Photodynamic Therapy” (J Med Chem, 2022).
Activity calls are given as the source filed them. No cut-off for these calls is given here.

Legend:
MCF7 [1] = assay: Induction of ROS production in human MCF7 cells at 2 uM incubated for 1 hr in dark followed by irradiation with 480 nm 2.3 J/cm^2 light for 15 mins with 8 J/cm^2 UV irradiation for 5 mins by DCFH2-DA probe based analysis; format: functional, cell-based; conditions: time 80.0 min
Procedure, shortened: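 MCF7 cells incubated with compound (2 μM) 1 h in the dark, washed, loaded with 10 μM DCFH2DA for 30 min, washed. DCF green fluorescence imaged after 480 nm illumination (15 min, 2.3 J cm⁻²), then after added 365 nm UV (5 min, 8.0 J cm⁻²). Mean fluorescence intensity quantified.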

A549 = assay: Selectivity index, ratio of CC50 for photocytotoxicity against human […] cells irradiated with 480 nm 2.3 J/cm^2 light to CC50 for photocytotoxicity against human A549 cells irradiated with 480 nm 2.3 J/cm^2 light and 8 J/cm^2 UV irradiation; format: functional
Procedure, shortened: (§1)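 Cells (MCF7, A549, HeLa) incubated 1 h with compound (BB probes 0–32 μM, Br-DAPI 0–64 μM) and washed once. Light arms: 480 nm (15 min, 2.3 J cm⁻²) with or without UV (5 min, 8.0 J cm⁻²), or UV only; dark controls unilluminated. Cells kept overnight in growth medium, then MTT read 24 h post-treatment. CC50 taken relative to untreated cells. n = 3.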

MCF7 [2] = assay: Photocytotoxicity against human MCF7 cells cultured as 3D spheroids assessed as fold reduction in diameter of tumor spheroid size at 10 uM incubated for 1 hr followed by washout and irradiation with 480 nm 2.3 J/cm^2 light for 15 mins with 8 J/cm^2 UV irradiation for 5 mins and incubated overnight by cell viability imaging kit based assay
[3] = (§2) Stability of compound in human HeLa cells assessed as esterase-mediated 3-bromo-2-(4-carbamimidoylphenyl)-1H-indole-6-carboxamidine release by measuring cyan fluorescence at 2 uM incubated for 1 hr followed by compound washout and further incubated for 1 hr on heated microscopic stage by DAPI filter based fluorescence analysis; format: ADME, cell-based
Procedure, shortened: (§3)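 Cells incubated with compound (2 μM) for 1 h, washed once with PBS, then kept a further 1 h in the dark on a heated microscope stage. Nuclear cyan fluorescence imaged with the DAPI filter set at 0 h and 2 h time points.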

[4] = Induction of ROS production in PBS at pH 7.4 at 1 uM irradiated with 480 nm 2.3 J/cm^2 light for 15 mins with 8 J/cm^2 UV irradiation for 5 mins by DCFH2-DA probe based analysis; format: functional; conditions: time 20.0 min
[5] = Photorelease activity in PBS at pH 7.4 assessed as 3-bromo-2-(4-carbamimidoylphenyl)-1H-indole-6-carboxamidine release by measuring increase in fluorescence intensity at 50 uM in presence of CT-DNA incubated for 3 hrs under dark condition by RP-HPLC analysis; format: functional
Procedure, shortened: (§4)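 Samples at 50 μM in PBS pH 7.4 were either kept 3 h at 37 °C in the dark or illuminated 20 min at 480 nm (450–495 nm filter, 3.1 J cm⁻²). Analysed by RP-HPLC on a C18 analytical column with absorbance at 345 nm; retention times recorded. n = 2 independent samples.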

MCF7 [6] = assay: Photocytotoxicity against human MCF7 cells assessed as reduction in cell viability incubated for 1 hr followed by washout and irradiation with 480 nm 2.3 J/cm^2 light for 15 mins and measured after 24 hrs by MTT assay; format: functional; conditions: MCF7, light or radiation study; procedure, shortened: as §1
MCF7 [7] = assay: Induction of ROS production in human MCF7 cells assessed as increase in green fluorescence signal at 3 uM irradiated with 480 nm 2.3 J/cm^2 light for 15 mins with 16 J 780 nm 2P laser light for 10 seconds by DCFH2-DA probe based analysis; format: functional, cell-based
Procedure, shortened: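 MCF7 cells given compound at 3 μM and DCFH2DA (10 μM). Uncaged by 480 nm illumination (15 min, 2.3 J cm⁻²). DCF fluorescence imaged before and after 780 nm two-photon laser exposure (10 s, 16 J).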

[8] = Drug localization in mitochondria of human MCF7 cells assessed as increase in bright green fluorescence of wintergreen excitation at 2 uM incubated for 1 hr in dark by Mitotracker green dye based analysis; format: ADME; conditions: mcf7, 1 h
MCF7 [9] = assay: Photocytotoxicity against human MCF7 cells cultured as […] spheroids assessed as fold reduction in diameter of tumor spheroid size at 10 uM incubated for 1 hr followed by washout and irradiation with 480 nm 2.3 J/cm^2 light for 15 mins with 8 J/cm^2 UV irradiation for 5 mins and incubated overnight by cell viability imaging kit based assay; format: functional
Procedure, shortened: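 MCF7 spheroids (~300 μm) grown in ultralow-attachment plates. Compound added to medium at 10 μM final for 1 h, then illuminated: 480 nm (15 min, 2.3 J cm⁻²), 480 nm plus UV (5 min, 8.0 J cm⁻²), or UV only. After overnight incubation, stained with a live/dead imaging kit; dead-cell green mean intensity and spheroid diameter assessed.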

DNA = assay: Induction of DNA (unknown origin) damage in PBS at pH 7.4 assessed as double strand breaks by measuring production of small DNA fragments at 10 uM irradiated with 480 nm 2.3 J/cm^2 light for 15 mins with 8 J/cm^2 UV irradiation for 5 mins by ethidium bromide staining based agarose gel electrophoresis; format: nucleic-acid assay; conditions: time 20.0 min
Procedure, shortened: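 Plasmid dsDNA (70 ng pCMV-PARP1-3xFlag-WT, 7146 bp) in PBS pH 7.4 with compound at 10 μM. Illumination: 480 nm for 15 min (2.3 J cm⁻²), then UV 365 nm lamp for 5 min (8.0 J cm⁻²). Samples denatured, run on 1% agarose gel with ethidium bromide. n = 2.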

[10] = as §2, with “MCF7” for “HeLa”; format: ADME, cell-based; conditions: mcf7, 1 h; procedure, shortened: as §3
MCF7 [11] = assay: Photocytotoxicity against human MCF7 cells assessed as reduction in cell viability incubated for 1 hr under dark condition followed by washout and measured after 24 hrs by MTT assay; format: functional; procedure, shortened: as §1
MCF7 [12] = assay: Photocytotoxicity against human MCF7 cells assessed as cell death by measuring increase in green fluorescence at 4 uM incubated for 1 hr followed by washout and irradiated with 480 nm 2.3 J/cm^2 light for 15 mins with 48 J 780 nm 2P laser light for 30 seconds by cell viability imaging kit based assay; format: functional
Procedure, shortened: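 MCF7 cells given compound at 4 μM. Illuminated with 480 nm light (15 min, 2.3 J cm⁻²) plus 780 nm two-photon laser (30 s, 48 J). Stained 2 h later with a live/dead imaging kit: green dead-cell stain (EGFP filter), blue total-cell stain (DAPI filter). n = 3.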

[13] = Photorelease activity in PBS at pH 7.4 assessed as 3-bromo-2-(4-carbamimidoylphenyl)-1H-indole-6-carboxamidine release by measuring time at when peak observed at 50 uM in presence of CT-DNA illuminated with 3.1 J/cm^2 480 nm illumination for 20 mins by RP-HPLC analysis; format: functional; procedure, shortened: as §4
[14] = as §2, with “A549” for “HeLa”; format: ADME, cell-based; conditions: a549, 1 h; procedure, shortened: as §3
Calf thymus DNA = assay: Binding affinity to calf thymus DNA assessed as dissociation constant by fluorescence based analysis; format: nucleic-acid assay, Bos taurus
Procedure, shortened: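 Fluorescence titration: compound at 20 μM in PBS pH 7.4, calf thymus DNA added in 10 μM steps until emission plateaued (~60 μM). Excitation 345 nm, emission 350–650 nm. KD obtained by fitting a one-site total saturation binding model (nonspecific binding proportional to ligand). Triplicate independent samples.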

With CC1=CC(C)=[N+]2C1=C(COC(=O)/N=C(\N)c1ccc3c(Br)c(-c4ccc(C(=N)N)cc4)[nH]c3c1)c1c(C)cc(C)n1[B-]2(C)C the Activity (MCF7 [1]) was “Active”, the Ratio (A549) was 17 and the Activity (MCF7 [2]) was “Active”. The Stability [3] was “Stable”, the Activity [4] was “Active” and the Drug metabolism [5] was “Metabolite not detected”. The CC50 (MCF7 [6]) was 4 µM, the Activity (MCF7 [7]) was “Active” and the Drug uptake [8] was “Active”. For the same molecule, the “fold change (FC)” value (MCF7 [9]) was 5, the Activity (DNA) was “Active” and the Stability [10] was “Stable”. The CC50 (MCF7 [11]) was over 10 µM, the Activity (MCF7 [12]) was “Active” and the TIME [13] was 0.533 h. The Stability [14] was “Stable” and the Kd (Calf thymus DNA) was 6 µM.
